Results on three compounds are retold here after ChEMBL document CHEMBL4196175, “First SAR Study for Overriding NRAS Mutant Driven Acute Myeloid Leukemia” (J Med Chem, 2018).

For one data set, the species on record is Mus musculus. Kind of data set: Inhibition of ACK1/GCK in mouse BA/F3 cells assessed as reduction in NRAS-G12D mutant-mediated cell proliferation after 72 hrs by celltiter-glo assay. In kind it is cell-based.
Data set [1] deals with OCI-AML-3. Kind of data set: Growth inhibition of ACK1/GCK knockdown human OCI-AML3 cells harboring NRAS-Q61L mutant at 0.5 uM after 72 hrs by celltiter-glo assay. In kind it is functional, cell-based.
Data set [2] in a line: Growth inhibition of parental mouse BA/F3 cells after 72 hrs by celltiter-glo assay. In kind it is cell-based, BaF3.
A short description of data set [3]: Growth inhibition of parental human U937 cells after 72 hrs by celltiter-glo assay. In kind it is cell-based, U-937.
The target in data set [4] is T1, Mitogen-activated protein kinase kinase kinase kinase 2 (Homo sapiens, UniProt Q12851).
T1 sequence (Q12851 whole entry): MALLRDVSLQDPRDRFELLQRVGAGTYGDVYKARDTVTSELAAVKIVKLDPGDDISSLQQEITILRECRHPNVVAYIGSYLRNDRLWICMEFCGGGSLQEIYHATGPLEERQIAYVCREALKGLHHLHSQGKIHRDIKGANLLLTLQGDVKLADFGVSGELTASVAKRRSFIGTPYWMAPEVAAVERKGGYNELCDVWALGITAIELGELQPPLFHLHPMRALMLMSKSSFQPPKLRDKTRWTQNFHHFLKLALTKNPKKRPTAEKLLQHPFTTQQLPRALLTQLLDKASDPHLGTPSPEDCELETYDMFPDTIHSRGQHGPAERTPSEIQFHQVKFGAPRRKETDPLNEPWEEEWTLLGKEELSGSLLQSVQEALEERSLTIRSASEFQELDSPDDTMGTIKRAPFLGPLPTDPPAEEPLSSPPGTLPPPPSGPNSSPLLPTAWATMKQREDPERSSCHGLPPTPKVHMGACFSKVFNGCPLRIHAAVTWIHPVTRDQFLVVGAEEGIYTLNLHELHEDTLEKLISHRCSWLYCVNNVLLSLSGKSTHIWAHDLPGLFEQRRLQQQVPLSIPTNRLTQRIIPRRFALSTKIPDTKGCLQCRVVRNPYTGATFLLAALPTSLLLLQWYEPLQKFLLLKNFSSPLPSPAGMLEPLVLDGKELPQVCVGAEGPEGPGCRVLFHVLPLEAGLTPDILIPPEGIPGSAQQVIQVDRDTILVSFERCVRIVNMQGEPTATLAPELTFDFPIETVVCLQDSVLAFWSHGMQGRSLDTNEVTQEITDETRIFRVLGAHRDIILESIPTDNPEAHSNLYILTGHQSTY
Kind of data set: Inhibition of GCK (unknown origin) by radiometric biochemical kinase assay.

Data set [5] deals with OCI-AML-3. The data set is described as follows: Growth inhibition of human OCI-AML3 cells harboring NRAS-Q61L mutant after 72 hrs by celltiter-glo assay. In kind it is functional. The following applies: OCI-AML-3, 72 h.
For another data set, the target named is Activated CDC42 kinase 1 (Homo sapiens, UniProt Q07912). Kind of data set: Inhibition of ACK1 (unknown origin) by radiometric biochemical kinase assay.
Activated CDC42 kinase 1, sequence (Q07912 whole entry): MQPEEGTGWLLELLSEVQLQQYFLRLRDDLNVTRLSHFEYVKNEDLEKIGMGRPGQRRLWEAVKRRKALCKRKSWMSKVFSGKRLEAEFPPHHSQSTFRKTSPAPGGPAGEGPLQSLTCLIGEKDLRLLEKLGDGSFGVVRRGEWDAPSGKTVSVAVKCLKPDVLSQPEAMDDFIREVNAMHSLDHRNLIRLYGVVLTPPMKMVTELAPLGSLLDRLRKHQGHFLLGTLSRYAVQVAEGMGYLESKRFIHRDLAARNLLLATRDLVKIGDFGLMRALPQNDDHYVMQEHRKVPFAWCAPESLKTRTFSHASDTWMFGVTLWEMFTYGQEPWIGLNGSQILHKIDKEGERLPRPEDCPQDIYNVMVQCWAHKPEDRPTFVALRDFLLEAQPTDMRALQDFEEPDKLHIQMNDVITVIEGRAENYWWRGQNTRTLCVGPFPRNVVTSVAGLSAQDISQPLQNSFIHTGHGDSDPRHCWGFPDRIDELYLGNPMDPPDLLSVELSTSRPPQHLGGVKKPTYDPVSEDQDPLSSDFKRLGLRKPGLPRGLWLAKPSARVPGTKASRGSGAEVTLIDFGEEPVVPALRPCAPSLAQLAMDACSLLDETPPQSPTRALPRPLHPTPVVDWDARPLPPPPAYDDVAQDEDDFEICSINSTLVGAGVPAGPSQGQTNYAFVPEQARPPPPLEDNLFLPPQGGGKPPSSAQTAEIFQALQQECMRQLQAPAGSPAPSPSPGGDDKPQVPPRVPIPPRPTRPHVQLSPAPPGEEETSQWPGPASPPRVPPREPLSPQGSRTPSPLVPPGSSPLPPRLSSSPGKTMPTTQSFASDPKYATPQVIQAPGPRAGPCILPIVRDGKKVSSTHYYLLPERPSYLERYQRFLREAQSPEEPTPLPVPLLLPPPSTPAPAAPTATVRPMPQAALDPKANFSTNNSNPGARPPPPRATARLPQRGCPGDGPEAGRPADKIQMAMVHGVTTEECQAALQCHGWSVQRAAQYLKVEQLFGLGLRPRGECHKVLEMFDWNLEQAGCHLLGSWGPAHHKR
For data set [6], the system named is BaF3. The data set is described as follows: Antileukemic activity against mouse BA/F3 cells harboring NRAS-G12D mutant allografted in immunodeficient mouse assessed as median survival time at 8 mg/kg/day, po qd administered on day 6 post implantation (reference value: 23 days). In kind it is functional.
Data set [7] can be described thus: Metabolic stability in rat liver microsomes assessed as compound remaining at 1 uM after 30 mins. The following applies: read-out: Stability. In kind it is ADME, microsome.
The target of a further data set is CYP3A4 (Homo sapiens, UniProt P08684). The data set is described as follows: Inhibition of CYP3A4 (unknown origin) assessed as activity remaining at 10 uM relative to control. In kind it is ADME. Conditions: read-out: Activity.
CYP3A4, sequence (P08684 whole entry): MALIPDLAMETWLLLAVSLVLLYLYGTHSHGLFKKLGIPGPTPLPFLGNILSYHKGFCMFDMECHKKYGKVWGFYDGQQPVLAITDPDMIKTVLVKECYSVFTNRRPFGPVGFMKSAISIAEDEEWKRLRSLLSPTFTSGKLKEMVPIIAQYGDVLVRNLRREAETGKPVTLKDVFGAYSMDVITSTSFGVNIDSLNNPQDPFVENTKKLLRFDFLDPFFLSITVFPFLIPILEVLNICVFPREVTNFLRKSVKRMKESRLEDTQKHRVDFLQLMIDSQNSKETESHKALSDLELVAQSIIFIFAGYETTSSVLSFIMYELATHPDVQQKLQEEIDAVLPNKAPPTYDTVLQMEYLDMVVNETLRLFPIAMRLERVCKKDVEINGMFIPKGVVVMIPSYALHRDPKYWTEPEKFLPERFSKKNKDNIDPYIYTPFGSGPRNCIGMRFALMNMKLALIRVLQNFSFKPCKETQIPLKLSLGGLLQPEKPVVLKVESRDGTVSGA
In data set [8] the test system is OCI-AML-3. Kind of data set: Inhibition of anchorage-independent cell growth in human OCI-AML3 cells harboring NRAS Q61L mutant assessed as reduction in colony number at 0.1 to 1 uM after 14 days by iodonitrotetrazolium chloride staining-based soft agar assay. In kind it is functional. A digest of the protocol: (§1)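 OCI-AML3 cells embedded in 0.7% low-melting agar, incubated 2 weeks with compound at 0.1 or 1 µM; colony number and colony size per well measured by automated image analysis; n = 3 per condition, SD, one-way ANOVA.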

The subject of data set [9] is OCI-AML-3. The data set is described as follows: Inhibition of anchorage-independent cell growth in human OCI-AML3 cells harboring NRAS Q61L mutant assessed as reduction in colony size at 0.1 to 1 uM after 14 days by iodonitrotetrazolium chloride staining-based soft agar assay. In kind it is functional. A digest of the protocol:
as §1

The test system of data set [10] is OCI-AML-3. The data set is described as follows: Cell cycle arrest in human OCI-AML3 cells harboring NRAS Q61L mutant assessed as accumulation at G0/G1 phase at 1 uM after 24 hrs by propidium iodide staining based FACS analysis. In kind it is functional. A digest of the protocol: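 OCI-AML3 cells treated 24 h at indicated concentrations, including 1 µM; cell-cycle phase distribution measured by flow cytometry after propidium iodide staining.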

The subject of data set [11] is BaF3. Kind of data set: Induction of apoptosis in mouse BA/F3 cells expressing NRAS-G12D mutant assessed as decrease in bcl2 levels at 1 uM after 24 hrs by Western blot analysis. In kind it is functional, cell-based. A digest of the protocol: (§2)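 Cells treated 24 h with indicated concentrations (1 µM; 5 µM also used in Ba/F3-NRAS-G12D); cleaved PARP, cleaved caspase 3, bcl-2 and MCL1 detected by western blot with actin as loading control.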

Data set [12] deals with BaF3. The data set is described as follows: Antileukemic activity against mouse BA/F3 cells harboring NRAS-G12D mutant/luciferase allografted in immunodeficient mouse at 8 mg/kg/day, po qd administered on day 6 post implantation measured on day 20 post implantation by bioluminescence imaging method. In kind it is functional, organism-based. A digest of the protocol: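 Immunodeficient mice injected via tail vein with Ba/F3-NRAS-G12D/Luc cells, dosed orally once daily (8 or 15 mg/kg/day) or vehicle for 3 weeks, n=4 per cohort; bioluminescence imaged every two days after luciferin 150 mg/kg, quantified by bio-photonic analysis.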

Data set [13] has as its system BaF3. The data set is described as follows: Induction of apoptosis in mouse BA/F3 cells expressing NRAS-G12D mutant assessed as increase in cleaved caspase-3 levels at 1 uM after 24 hrs by Western blot analysis. In kind it is functional, cell-based. A digest of the protocol: as §2
Data set [14] relates to OCI-AML-3. The data set is described as follows: Antileukemic activity against human OCI-AML3 cells harboring NRAS-Q61L mutant xenografted in immunodeficient mouse assessed as tumor volume at 8 mg/kg/day, po qd administered on day 21 post implantation measured on […] (reference value: 100%). In kind it is functional.
Data set [15] deals with BaF3. Kind of data set: Induction of apoptosis in mouse BA/F3 cells expressing NRAS-G12D mutant assessed as increase in cleaved PARP levels at 1 uM after 24 hrs by Western blot analysis. In kind it is functional, cell-based. A digest of the protocol: as §2
A short description of data set [16]: Metabolic stability in human liver microsomes assessed as compound remaining at 1 uM after 30 mins. The following applies: read-out: Stability. In kind it is ADME, microsome.
The test system of data set [17] is OCI-AML-3. Kind of data set: Growth inhibition of ACK1/GCK knockdown human OCI-AML3 cells harboring NRAS-Q61L mutant at 0.2 uM after 72 hrs by celltiter-glo assay. In kind it is functional, cell-based.
A further data set deals with CYP2C9 (Homo sapiens, UniProt P11712). The data set is described as follows: Inhibition of CYP2C9 (unknown origin) assessed as activity remaining at 10 uM relative to control. In kind it is ADME. The following applies: read-out: Activity.
CYP2C9, sequence (P11712 whole entry): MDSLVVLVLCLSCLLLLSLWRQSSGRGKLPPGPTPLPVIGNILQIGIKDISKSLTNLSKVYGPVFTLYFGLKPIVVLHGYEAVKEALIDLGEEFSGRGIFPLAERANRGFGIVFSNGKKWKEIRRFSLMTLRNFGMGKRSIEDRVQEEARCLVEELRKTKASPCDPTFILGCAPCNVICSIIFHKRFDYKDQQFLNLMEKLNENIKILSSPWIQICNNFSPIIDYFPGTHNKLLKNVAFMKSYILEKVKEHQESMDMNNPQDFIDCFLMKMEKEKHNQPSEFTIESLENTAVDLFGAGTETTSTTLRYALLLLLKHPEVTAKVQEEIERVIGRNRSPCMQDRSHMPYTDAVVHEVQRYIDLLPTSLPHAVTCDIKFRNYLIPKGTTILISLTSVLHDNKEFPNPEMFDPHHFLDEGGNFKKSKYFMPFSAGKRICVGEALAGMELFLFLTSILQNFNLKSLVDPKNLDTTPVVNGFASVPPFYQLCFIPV
In a further data set the target is CYP2D6 (Homo sapiens, UniProt P10635). The data set is described as follows: Inhibition of CYP2D6 (unknown origin) assessed as activity remaining at 10 uM relative to control. In kind it is ADME. The following applies: read-out: Activity.
CYP2D6, sequence (P10635 whole entry): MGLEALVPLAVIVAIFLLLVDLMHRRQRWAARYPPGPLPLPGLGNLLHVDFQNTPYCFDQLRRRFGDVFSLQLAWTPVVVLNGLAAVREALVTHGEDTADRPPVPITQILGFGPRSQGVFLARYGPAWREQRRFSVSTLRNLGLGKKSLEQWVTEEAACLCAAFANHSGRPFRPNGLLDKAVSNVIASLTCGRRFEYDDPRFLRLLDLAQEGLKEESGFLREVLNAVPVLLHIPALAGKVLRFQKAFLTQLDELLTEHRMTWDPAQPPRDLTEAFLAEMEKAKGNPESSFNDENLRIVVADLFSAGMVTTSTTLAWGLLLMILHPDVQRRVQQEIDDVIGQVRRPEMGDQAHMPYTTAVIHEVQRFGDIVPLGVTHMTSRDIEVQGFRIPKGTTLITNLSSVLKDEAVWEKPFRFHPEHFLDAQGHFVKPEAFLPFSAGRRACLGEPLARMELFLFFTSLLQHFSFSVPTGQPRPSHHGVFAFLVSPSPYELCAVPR
Data set [18] deals with BaF3. The data set is described as follows: Induction of apoptosis in mouse BA/F3 cells expressing NRAS-G12D mutant assessed as decrease in MCL1 levels at 1 uM after 24 hrs by Western blot analysis. In kind it is functional, cell-based. A digest of the protocol:
as §2

The nature of data set [19]: Metabolic stability in mouse liver microsomes assessed as compound remaining at 1 uM after 30 mins. The following applies: read-out: Stability. In kind it is ADME, microsome.
Another data set deals with T2, CYP1A2 (Homo sapiens, UniProt P05177).
T2 sequence (P05177 whole entry): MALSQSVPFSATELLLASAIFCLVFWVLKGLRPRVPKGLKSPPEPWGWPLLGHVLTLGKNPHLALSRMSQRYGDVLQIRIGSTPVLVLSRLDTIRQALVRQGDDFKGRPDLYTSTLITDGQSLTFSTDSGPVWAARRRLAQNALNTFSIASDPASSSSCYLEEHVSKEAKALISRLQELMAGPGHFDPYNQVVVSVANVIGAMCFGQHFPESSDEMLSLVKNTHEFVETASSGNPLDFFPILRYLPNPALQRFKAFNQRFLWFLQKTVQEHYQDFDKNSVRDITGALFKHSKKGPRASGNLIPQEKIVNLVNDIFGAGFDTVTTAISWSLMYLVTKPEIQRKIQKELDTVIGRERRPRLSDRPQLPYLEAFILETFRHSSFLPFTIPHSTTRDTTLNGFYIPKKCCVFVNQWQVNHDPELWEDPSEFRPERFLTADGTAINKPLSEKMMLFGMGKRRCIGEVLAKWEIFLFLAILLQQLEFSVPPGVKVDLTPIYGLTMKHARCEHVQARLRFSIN
The data set is described as follows: Inhibition of CYP1A2 (unknown origin) assessed as activity remaining at 10 uM relative to control. In kind it is ADME. The following applies: read-out: Activity.

A short description of data set [20]: Metabolic stability in dog liver microsomes assessed as compound remaining at 1 uM after 30 mins. In kind it is ADME, Canis lupus familiaris, microsome. The following applies: read-out: Stability.
Data set [21] can be described thus: Selectivity index, ratio of GI50 for parental human U937 cells to GI50 for human OCI-AML3 cells harboring NRAS-Q61L mutant. A digest of the protocol:
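Human AML lines OCI-AML3 (NRAS mutant) and U937 (NRAS wild-type) were exposed to inhibitors for 72 h. GI50 is the concentration giving half-maximal growth inhibition, averaged with SD (n = 3, duplicate). The index is the U937 GI50 divided by the OCI-AML3 GI50.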

Structures are written as SMILES. Activity calls are given as the source filed them. The calls are words filed in the database; no cut-off is given here.

With `Cc1ccc(NC(=O)c2cccc(C(F)(F)F)c2)cc1N1Cc2cnc(NCCO)nc2N(C)C1=O`, the concentration for 50% growth inhibition (GI50) in the data set filed under Mus musculus was 290 nM; with OCI-AML-3 [5], 367 nM. The “growth inhibition (GI)” value in the data set on OCI-AML-3 [1] was “Active”. In addition, the figures for the concentration for 50% growth inhibition (GI50) at 72 h in data set [2] and in data set [3] were 3290 nM and 8530 nM, respectively. The values for the IC50 (in data set [4]; against Activated CDC42 kinase 1) were 33 nM and 21 nM, respectively.
Take `Cc1ccc(Nc2ncc3c(n2)N(C)C(=O)N(c2cc(NC(=O)c4cccc(C(F)(F)F)c4)ccc2C)C3)cn1`: the MSD in the data set with BaF3 [6] was 31 days. The GI50 was determined as 81 nM in the data set filed under Mus musculus and 219 nM in the data set on OCI-AML-3 [5]. For the same compound, the remaining at 0.5 h, 1 µM in data set [7] was determined as 84.8%; in data set [16] it was 78.6%; in data set [19], 80.5%; in [20], 55.3%. In addition, the activity at 10 µM on CYP3A4 was > 100%; on CYP2C9 it was 27%; on CYP2D6 it was 68.4%; on CYP1A2, 93.2%. Further, the “growth inhibition (GI)” value with OCI-AML-3 [8], with OCI-AML-3 [9] and in the data set with OCI-AML-3 [17] was “Active” throughout. Moreover, the GI50 at 72 h in data set [2] was 1030 nM; in data set [3], 4380 nM. Besides, the Activity entry with OCI-AML-3 [10], with BaF3 [11], in the data set on BaF3 [12], in the data set with BaF3 [13], in the data set on BaF3 [15] and with BaF3 [18] was “Active” each time. In the data set with OCI-AML-3 [14], the Activity is recorded as 53.8%. For the same compound, the values for the IC50 (in data set [4]; at Activated CDC42 kinase 1) were 8 nM and 25 nM, respectively.
For `Cc1ccc(Nc2ncc3c(n2)N(C)C(=O)N(c2cc(NC(=O)c4ccc(-n5cccc5)c(C(F)(F)F)c4)ccc2C)C3)cn1`, the figures for the GI50 in the data set listed under Mus musculus and in the data set with OCI-AML-3 [5] were 69 nM and 267 nM, respectively. The GI50 at 72 h in data set [2] is 317 nM; in data set [3] it was > 25000 nM. Moreover, the “growth inhibition (GI)” value with OCI-AML-3 [17] is “Active”. Further, the RatioGI50 in data set [21] is 100. In addition, the IC50 is 24 nM in data set [4] and 10 nM on Activated CDC42 kinase 1.
